Laboratory results as given in ChEMBL document CHEMBL5230178, “6-Bromoindirubin-3'-oxime derivatives are highly active colistin adjuvants against Klebsiella pneumoniae” (RSC Med Chem, 2023).
Activity calls are given as the source filed them. The calls are words filed in the database; no cut-off is given here.

How the values were obtained:
Klebsiella pneumoniae [1] = assay: Potentiation of colistin-induced antibacterial activity against colistin resistant Klebsiella pneumoniae B9 assessed as colistin MIC at 5 uM incubated for 16 hrs by broth microdilution method; format: functional
How it was run: (§1)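 Bacteria grown 6 h in CAMHB, diluted to 5×10^5 CFU/mL. Fixed adjuvant concentration added from DMSO stock; an undosed aliquot gives the colistin MIC alone. Colistin serially two-fold diluted in the compound-dosed suspension. MIC taken at 90% growth inhibition versus untreated wells. Fold change is colistin MIC alone over MIC with adjuvant. Duplicate, repeated at least twice.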

Klebsiella pneumoniae [2] = assay: Antibacterial activity against Klebsiella pneumoniae B9 assessed as inhibition of bacterial growth incubated for 16 hrs by broth microdilution method; format: functional
How it was run: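 Broth microdilution in CAMHB. Six-hour culture diluted to 5×10^5 CFU/mL, compound added from DMSO stock, two-fold serial dilution. MIC is the lowest concentration giving 90% growth inhibition versus untreated wells. Run in duplicate, repeated at least twice.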

Klebsiella pneumoniae [3] = assay: Potentiation of colistin-induced antibacterial activity against colistin-resistant Klebsiella pneumoniae B9 assessed as fold change in colistin MIC at 5 uM incubated for 16 hrs by broth microdilution method; format: functional; how it was run: as §1
Klebsiella pneumoniae [4] = assay: Potentiation of colistin-induced antibacterial activity against colistin-resistant Klebsiella pneumoniae B9 assessed as fold change in colistin MIC at 3 uM incubated for 16 hrs by broth microdilution method; format: functional; how it was run: as §1
Klebsiella pneumoniae [5] = assay: Potentiation of colistin-induced antibacterial activity against colistin-resistant Klebsiella pneumoniae B9 assessed as colistin MIC at 1 uM incubated for 16 hrs by broth microdilution method; format: functional; how it was run: as §1
Klebsiella pneumoniae [6] = assay: Potentiation of colistin-induced antibacterial activity against colistin-resistant Klebsiella pneumoniae B9 assessed as colistin MIC at 3 uM incubated for 16 hrs by broth microdilution method; format: functional; how it was run: as §1
Acinetobacter baumannii [7] = assay: Antimicrobial activity against colistin resistant Acinetobacter baumannii 3941 assessed as inhibition of microbial growth incubated for 16 hrs by broth microdilution method; format: functional, organism-based
How it was run: (§2)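 Bacteria grown 6 h in cation-adjusted Mueller Hinton broth (CAMHB), subcultured to 5×10^5 CFU/mL. Compound added from DMSO stock and serially two-fold diluted in the culture. Incubated stationary at 37 °C for 16 h. MIC taken as the lowest concentration giving 90% growth inhibition versus untreated wells. Duplicate, repeated at least twice.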

Klebsiella pneumoniae [8] = assay: Potentiation of colistin-induced antibacterial activity against colistin resistant Klebsiella pneumoniae C3 assessed as colistin MIC at 5 uM incubated for 16 hrs by broth microdilution method; format: functional; how it was run: as §1
Escherichia coli [9] = assay: Antimicrobial activity against colistin resistant Escherichia coli 25922 harbouring mcr-1 gene assessed as inhibition of microbial growth incubated for 16 hrs by broth microdilution method; format: functional, organism-based; how it was run: as §2
Pseudomonas aeruginosa [10] = assay: Antimicrobial activity against colistin resistant Pseudomonas aeruginosa TRPA 162 assessed as inhibition of microbial growth incubated for 16 hrs by broth microdilution method; format: functional, organism-based; how it was run: as §2
Acinetobacter baumannii [11] = assay: Potentiation of colistin-induced antimicrobial activity against colistin resistant Acinetobacter baumannii 3941 assessed as assessed as colistin MIC at 5 uM incubated for 16 hrs by broth microdilution method; format: functional; how it was run: as §1
Klebsiella pneumoniae [12] = assay: Potentiation of colistin-induced antibacterial activity against colistin resistant Klebsiella pneumoniae F9 assessed as colistin MIC at 5 uM incubated for 16 hrs by broth microdilution method; format: functional; how it was run: as §1
Klebsiella pneumoniae [13] = assay: Potentiation of colistin-induced antibacterial activity against colistin resistant Klebsiella pneumoniae F2210291 harbouring mcr-1 gene assessed as colistin MIC at 5 uM incubated for 16 hrs by broth microdilution method; format: functional; how it was run: as §1
Escherichia coli [14] = assay: Potentiation of colistin-induced antimicrobial activity against colistin resistant Escherichia coli 25922 harbouring mcr-1 gene assessed as colistin MIC at 5 uM incubated for 16 hrs by broth microdilution method; format: functional; how it was run: as §1
Klebsiella pneumoniae [15] = assay: Potentiation of colistin-induced antibacterial activity against colistin resistant Klebsiella pneumoniae I2 assessed as colistin MIC at 5 uM incubated for 16 hrs by broth microdilution method; format: functional; how it was run: as §1
Pseudomonas aeruginosa [16] = assay: Potentiation of colistin-induced antimicrobial activity against colistin-resistant Pseudomonas aeruginosa TRPA 162 assessed as colistin MIC at 5 uM incubated for 16 hrs by broth microdilution method; format: functional; how it was run: as §1

O=C1Nc2ccc(Br)cc2/C1=C1/Nc2ccccc2/C1=N\O [INDIRUBIN 2]
MIC (Klebsiella pneumoniae [1]): > 16 µg/mL
MIC (Klebsiella pneumoniae [2]): > 200 µM

O=C1Nc2cc(Br)ccc2/C1=C1/Nc2cc(Cl)c(Cl)cc2/C1=N\O
MIC (Klebsiella pneumoniae [1]): > 16 µg/mL
MIC (Klebsiella pneumoniae [2]): > 200 µM

O=C1Nc2cc(C(F)(F)F)ccc2/C1=C1/Nc2ccccc2/C1=N\O
MIC (Klebsiella pneumoniae [1]): 8 µg/mL
fold change (FC) (Klebsiella pneumoniae [3]): 64
MIC (Klebsiella pneumoniae [2]): > 200 µM

O=C1Nc2cc(Br)ccc2/C1=C1/Nc2ccc(Cl)cc2/C1=N\O
MIC (Klebsiella pneumoniae [1]): 2 µg/mL
fold change (FC) (Klebsiella pneumoniae [4]): 32
MIC (Klebsiella pneumoniae [5]): > 64 µg/mL
fold change (FC) (Klebsiella pneumoniae [3]): 256
MIC (Klebsiella pneumoniae [2]): > 200 µM
MIC (Klebsiella pneumoniae [6]): 16 µg/mL

O=C1Nc2cc(Br)ccc2/C1=C1/Nc2cc(F)c(F)cc2/C1=N\O
MIC (Klebsiella pneumoniae [1]): 1 µg/mL
fold change (FC) (Klebsiella pneumoniae [4]): 128
MIC (Klebsiella pneumoniae [5]): > 64 µg/mL
fold change (FC) (Klebsiella pneumoniae [3]): 512
MIC (Klebsiella pneumoniae [2]): > 200 µM
MIC (Klebsiella pneumoniae [6]): 4 µg/mL

O=C1Nc2ccc(Cl)cc2/C1=C1/Nc2ccccc2/C1=N\O
MIC (Klebsiella pneumoniae [1]): > 16 µg/mL
MIC (Klebsiella pneumoniae [2]): > 200 µM

COc1ccc2c(c1)NC(=O)/C2=C1\Nc2ccccc2\C1=N/O
MIC (Klebsiella pneumoniae [1]): > 16 µg/mL
MIC (Klebsiella pneumoniae [2]): > 200 µM

Cc1ccc2c(c1)C(=N\O)/C(=C1/C(=O)Nc3cc(Br)ccc31)N2
MIC (Klebsiella pneumoniae [1]): > 16 µg/mL

O=C1Nc2cc(Br)ccc2/C1=C1/Nc2cc(F)ccc2/C1=N\O
MIC (Klebsiella pneumoniae [1]): > 16 µg/mL
MIC (Klebsiella pneumoniae [2]): > 200 µM

O=C1Nc2cc(Br)ccc2/C1=C1/Nc2ccc(C(F)(F)F)cc2/C1=N\O
MIC (Klebsiella pneumoniae [1]): 8 µg/mL
fold change (FC) (Klebsiella pneumoniae [3]): 64
MIC (Klebsiella pneumoniae [2]): > 200 µM

O=C1Nc2cc(Br)ccc2/C1=C1/Nc2c(cccc2-c2ccccc2)/C1=N\O
MIC (Klebsiella pneumoniae [1]): > 16 µg/mL
MIC (Klebsiella pneumoniae [2]): > 200 µM

O=C1Nc2ccccc2/C1=C1/Nc2c(Cl)cccc2/C1=N\O
MIC (Klebsiella pneumoniae [1]): > 16 µg/mL
MIC (Klebsiella pneumoniae [2]): > 200 µM

Cc1cccc2c1NC(=C1\C(=O)Nc3cc(Br)ccc31)/C2=N/O
MIC (Klebsiella pneumoniae [1]): 4 µg/mL
fold change (FC) (Klebsiella pneumoniae [3]): 128
MIC (Klebsiella pneumoniae [2]): > 200 µM

O=C1Nc2cc(Br)ccc2/C1=C1/Nc2ccccc2/C1=N\O [6BIO]
Activity (Acinetobacter baumannii [7]): inactive
MIC (Klebsiella pneumoniae [8]): 4 µg/mL
MIC (Klebsiella pneumoniae [1]): 1 µg/mL
Activity (Escherichia coli [9]): inactive
Activity (Pseudomonas aeruginosa [10]): inactive
MIC (Acinetobacter baumannii [11]): > 16 µg/mL
MIC (Klebsiella pneumoniae [12]): 4 µg/mL
MIC (Klebsiella pneumoniae [13]): 2 µg/mL
MIC (Escherichia coli [14]): 2 µg/mL
MIC (Klebsiella pneumoniae [15]): 8 µg/mL
fold change (FC) (Klebsiella pneumoniae [4]): 16
MIC (Klebsiella pneumoniae [5]): > 64 µg/mL
MIC (Pseudomonas aeruginosa [16]): > 16 µg/mL
fold change (FC) (Klebsiella pneumoniae [3]): 512
MIC (Klebsiella pneumoniae [2]): > 200 µM
MIC (Klebsiella pneumoniae [6]): 32 µg/mL

O=C1Nc2cc(Br)ccc2/C1=C1/Nc2ccc(Br)cc2/C1=N\O
MIC (Klebsiella pneumoniae [1]): 4 µg/mL
fold change (FC) (Klebsiella pneumoniae [3]): 128
MIC (Klebsiella pneumoniae [2]): > 200 µM
